These results are taken from PMC2850055 (Analytical chemistry, 2009).

The subject of experiment [1] is primary mouse astrocytes expressing endogenous AQP4. The experiment is described as follows: Calcein fluorescence quenching cell volume assay in primary mouse astrocytes. The class given is cell-based. The settings on record: for alteration of water flux kinetics / cell volume regulation (RVI, RVD, shrinkage): 20 μM, 15 min incubation, osmotic shock.
The next experiment has as its target AQP4 (Rattus norvegicus, UniProt P47863). The class given is biochemical. The method in brief: (§1)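 Plasma membrane vesicles from rat TNC1 cells were made by homogenisation in sucrose/EDTA/protease-inhibitor buffer (pH 7.2), a 4000g 15 min spin, then pelleting of the supernatant at 17 000g for 45 min. Vesicles at 0.5 mg protein/mL in 50 mM sucrose, 10 mM Tris-HCl pH 7.4 were preincubated 15 min with test compound. Stopped-flow mixing imposed a 250 mOsm inward sucrose gradient. Volume decrease was followed by 90° scatter at 530 nm, and time constant was computed.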

Experiment [2] relates to vesicles from TNC1-untransfected cells. The experiment is described as follows: Stopped-flow light scattering in vesicles from untransfected TNC1 cells. It is filed as biochemical, rat. The conditions noted are these: 20 μM, data not shown. In outline: as §1
Experiment [3] has as its target T1, AQP1 (native, erythrocytes) (Rattus norvegicus, UniProt P29975).
T1 sequence (P29975 1-269): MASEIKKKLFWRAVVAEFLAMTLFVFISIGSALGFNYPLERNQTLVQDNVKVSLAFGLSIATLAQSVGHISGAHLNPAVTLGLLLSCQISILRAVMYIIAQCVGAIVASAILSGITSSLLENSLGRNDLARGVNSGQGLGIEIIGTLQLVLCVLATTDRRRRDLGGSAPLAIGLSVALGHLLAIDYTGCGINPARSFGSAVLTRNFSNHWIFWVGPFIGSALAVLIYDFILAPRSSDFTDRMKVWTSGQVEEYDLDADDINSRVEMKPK
The experiment is described as follows: Stopped-flow light scattering water transport in erythrocytes. The class given is cell-based. The method in brief: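 Erythrocytes came from heparinised Wistar rat blood, were washed three times in PBS (800g, 4 °C, 10 min) and used within 24 h. At 1% haematocrit in PBS they were preincubated 15 min with test compound, then stopped-flow mixed with equal-volume hyperosmolar PBS to give a 250 mOsm inward gradient. Shrinkage was recorded by light scattering at 600 nm at 12 °C.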

For experiment [4], the target named is AQP4 (M23 isoform) in transfected TNC1 cells (Rattus norvegicus, UniProt P47863). The experiment is described as follows: Calcein fluorescence quenching cell volume assay in AQP4-transfected TNC1 cells. The class given is cell-based. The settings on record: 20 uM. The method in brief: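 Rat TNC1 astrocytoma cells were stably co-transfected with rat AQP4 M23 (aa23–323) cDNA and a puromycin-resistance vector, then maintained in 2 μg/mL puromycin. Cells were plated at 12 000 per well and loaded with 10 μM calcein-AM for 45 min at 37 °C. Test compound was given for 15 min at 20 μM final. Calcein fluorescence (490/520 nm) was recorded every 0.5 s through a hyperosmolar NaCl challenge and isosmotic restoration. Shrinkage time constant came from an exponential fit.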
Sequence of AQP4 (M23 isoform) in transfected TNC1 cells (P47863 23-323): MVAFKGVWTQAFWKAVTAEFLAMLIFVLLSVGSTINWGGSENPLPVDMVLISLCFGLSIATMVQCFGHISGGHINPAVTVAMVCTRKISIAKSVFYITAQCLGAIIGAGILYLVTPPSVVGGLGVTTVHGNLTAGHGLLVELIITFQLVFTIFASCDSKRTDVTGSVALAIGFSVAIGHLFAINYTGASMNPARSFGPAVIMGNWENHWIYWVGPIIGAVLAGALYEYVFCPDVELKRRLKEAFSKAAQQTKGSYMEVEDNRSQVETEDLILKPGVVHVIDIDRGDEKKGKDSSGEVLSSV

The test system of experiment [5] is AQP1-expressing fibroblasts (2497 cells). The experiment is described as follows: Calcein fluorescence quenching cell volume assay in 2497 fibroblasts. It is filed as cell-based, mouse. The conditions noted are these: 0.2 mM, 3 min preincubation, hyperosmotic challenge. The method in brief: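 Mouse 2497 fibroblasts with endogenous AQP1 were grown in DMEM with 10% FBS at 37 °C. Cells were plated at 12 000 per well and assayed 24–48 h later at 80–85% confluence. They were loaded with 10 μM calcein-AM for 45 min at 37 °C and preincubated with the agent before the osmotic step. Fluorescence was read at ex 490/em 520 nm every 0.5 s: 15 s baseline, 35 s after hyperosmolar PBS (0.5 M NaCl), then 40 s after water. Shrinkage time constant came from an exponential fit.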

Entries after “also recorded” stand apart in the source; their conditions may differ. Starred links: 1 amine or outer side, 2 acyl side, 3 side chain; linkers in the order of their positions; H or OH if unused. Non-standard residues stand in square brackets, D forms with d. Residues, ends and D or L forms follow the SMILES beside them. *: point of attachment. X2 = CCC(=O)CC1CC(C)CC(C(=O)[*:2])N1[*:1]; X1 = CCCCCCCCC(C)C(=O)*; Aib = CC(C)(N)C(=O)O; X3 = CC(CN(C)CCO)N*

Sequence of AQP4 (P47863 23-323): as above

For `CCC[CH2][Sn]([CH2]CCC)([CH2]CCC)[O]c1cc(Cl)c(Cl)cc1Cl` [NSC164914, tributyl-(2,4,5-trichlorophenoxy)stannane], in experiment [1], the “alteration of water flux kinetics / cell volume regulation (RVI, RVD, shrinkage)” value is “affected shrinkage rate”. Also, the “effect on AQP4” value on AQP4 is “inhibitory effects”. In experiment [2], the “reduction of shrinkage kinetics” value is “no significant reduction”. Moreover, in experiment [3], the “effect on AQP1” value is listed as “inhibitory effects”. In experiment [3] (40 μM), the “inhibition of the shrinkage rate” value is on record as ~ 64%.
For `CCCCCCCCC(C)C(=O)N1CCCC1C(=O)N1C(CC(=O)CC)CC(C)CC1C(=O)NC(C)C(=O)NC(C)(C)C(=O)NC(C)(C)C(=O)NC(C(=O)NC(C)C(=O)NC(C)(C)C(=O)NC(C)(C)C(=O)NC(C)CN(C)CCO)C(C)CC` (stereo not shown) [NSC301460, trichopolin] (X1-P[X2]A[Aib][Aib]IA[Aib][Aib]-X3; configuration not given here), in experiment [1], the “alteration of water flux kinetics / cell volume regulation (RVI, RVD, shrinkage)” value is listed as “affected shrinkage rate”.
Turning to `CCCCCn1cc2c3c(cccc31)C1C=C(C)CN(C)[C@@H]1C2.Cc1ccc(C(=O)OC(C(=O)O)C(OC(=O)c2ccc(C)cc2)C(=O)O)cc1` (stereo not shown) [NSC600681], in experiment [4], the “AQP4-mediated cell shrinkage time constant” value is reported as “significantly longer”.
On to `[Cl][Hg][Cl]` [HgCl2, mercuric chloride], for which the “effect on time course/kinetics of cell shrinkage” value in experiment [1] (astrocytes pretreated with 0.2 mM, 3 min) is on record as “did not change significantly; also recorded: lack of effect”. For the same molecule, the “reduction of the cell shrinkage rate” value in experiment [5] is 52.7 ± 3%.
Consider `CCC[CH2][Pb]([Cl])([CH2]CCC)[CH2]CCC` [NSC168597, tributyl-chloroplumbane], for which the “effect on AQP4” value at AQP4 is recorded as “inhibitory effects”. In addition, in experiment [3], the “effect on AQP1” value is on record as “inhibitory effects”.
On to `OCCN1CCN(CCCN2c3ccccc3Sc3ccc(C(F)(F)F)cc32)CC1` [fluphenazine], for which the “alteration of water flux kinetics / cell volume regulation (RVI, RVD, shrinkage)” value in experiment [1] was “Altered cell volume regulation”.
For `COc1ccc(CCN2CCC(Nc3nc4ccccc4n3Cc3ccc(F)cc3)CC2)cc1` [astemizole], the “alteration of water flux kinetics / cell volume regulation (RVI, RVD, shrinkage)” value in experiment [1] was “Altered cell volume regulation”.
